STEP inh = STEP phosphatase inhibitors, primary screen, biochemical, fluorescence intensity, uHTS; Tyrosine-protein phosphatase non-receptor type 5 (Homo sapiens), P54829; 0.25% of 360,000 active; recombinant STEP, OMFP fluorogenic substrate; inhibition, % at 20 µM;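 active = inhibition at 20 µM, scaled per plate between control wells, above about 37%, limit read from the data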
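System: isolated STEP enzyme; schedule: 20 min enzyme reaction at room temperature, protected from light; medium: Bis-Tris buffer pH 6.0, 2.5 mM DTT, 0.005% Tween 20; signal: fluorescence, 480/540 nm; dosing: single compound dose of 20 µM, 1% DMSO final; also added: OMFP substrate, 25 µM final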
SUMO1-SIM PPI = modulators of SUMO1 protein-protein interactions, primary screen, biochemical, uHTS. Small ubiquitin-related modifier 1 (Homo sapiens), P63165. SUMO1 binding to a labelled peptide, TR-FRET, 1 h. inhibition, % at 20 µM. 0.33% of 360,000 active. AID 602429, 2012; in the data active = inhibition above about 37%
Scp-1 inhibitor = Scp-1 phosphatase inhibitors, primary screen, biochemical, colorimetric, uHTS; Carboxy-terminal domain RNA polymerase II polypeptide A small phosphatase 1 (Homo …; Recombinant Scp1, phosphopeptide, malachite green phosphate absorbance; inhibition, % at 20 µM; 0.88% of 340,000 active; AID 493091, 2011;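 active = inhibition above about 50% at 20 µM, limit read from the data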
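Material: truncated SCP-1 phosphatase (76-261aa) / Buffer or medium: 50 mM Tris acetate pH 5.5, 0.005% Tween-20, 10 mM MgCl2 / Compound dosing: one concentration, 20 µM, with 1.0% DMSO / Incubation: 45 min room-temperature reaction, 5 min colour, 30 min stabiliser / Detection: colorimetric free-phosphate detection, absorbance 630 nm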
LMPTP inh = LMPTP phosphatase inhibitors, primary screen, biochemical, fluorescence intensity, uHTS; inhibition, % at 20 µM; 0.22% of 360,000 active; AID 651560, 2012; recombinant LMPTP-A, OMFP fluorogenic substrate; Low molecular weight phosphotyrosine protein phosphatase (Homo sapiens), P24666;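 active = compounds that cut the enzyme signal by at least half of the control window in the single-dose screen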
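Assay system: LMPTP-A enzyme. Input: 0.625 nM LMPTP-A final. Probe or stimulus: 400 µM OMFP. Compound dosing: single 20 µM dose. Schedule: 50 min dark incubation at room temperature. Detection: fluorescence intensity of OMFP turnover product. Read-out: percent inhibition versus substrate-only and uninhibited controls. Benchmarks: no-enzyme low control, uninhibited high control.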
DNMT1 block = human DNMT1 methyltransferase inhibitors, primary screen, biochemical, molecular beacon, fluorescence, HinP1I cleavage, uHTS; 0.83% of 360,000 active; inhibition (reported as % activation of signal), % at 10 µM; DNA (cytosine-5)-methyltransferase 1 (Homo sapiens), P26358; in the data active = inhibition above about 50%
Target sequence (P26358 504-1616 limits assumed): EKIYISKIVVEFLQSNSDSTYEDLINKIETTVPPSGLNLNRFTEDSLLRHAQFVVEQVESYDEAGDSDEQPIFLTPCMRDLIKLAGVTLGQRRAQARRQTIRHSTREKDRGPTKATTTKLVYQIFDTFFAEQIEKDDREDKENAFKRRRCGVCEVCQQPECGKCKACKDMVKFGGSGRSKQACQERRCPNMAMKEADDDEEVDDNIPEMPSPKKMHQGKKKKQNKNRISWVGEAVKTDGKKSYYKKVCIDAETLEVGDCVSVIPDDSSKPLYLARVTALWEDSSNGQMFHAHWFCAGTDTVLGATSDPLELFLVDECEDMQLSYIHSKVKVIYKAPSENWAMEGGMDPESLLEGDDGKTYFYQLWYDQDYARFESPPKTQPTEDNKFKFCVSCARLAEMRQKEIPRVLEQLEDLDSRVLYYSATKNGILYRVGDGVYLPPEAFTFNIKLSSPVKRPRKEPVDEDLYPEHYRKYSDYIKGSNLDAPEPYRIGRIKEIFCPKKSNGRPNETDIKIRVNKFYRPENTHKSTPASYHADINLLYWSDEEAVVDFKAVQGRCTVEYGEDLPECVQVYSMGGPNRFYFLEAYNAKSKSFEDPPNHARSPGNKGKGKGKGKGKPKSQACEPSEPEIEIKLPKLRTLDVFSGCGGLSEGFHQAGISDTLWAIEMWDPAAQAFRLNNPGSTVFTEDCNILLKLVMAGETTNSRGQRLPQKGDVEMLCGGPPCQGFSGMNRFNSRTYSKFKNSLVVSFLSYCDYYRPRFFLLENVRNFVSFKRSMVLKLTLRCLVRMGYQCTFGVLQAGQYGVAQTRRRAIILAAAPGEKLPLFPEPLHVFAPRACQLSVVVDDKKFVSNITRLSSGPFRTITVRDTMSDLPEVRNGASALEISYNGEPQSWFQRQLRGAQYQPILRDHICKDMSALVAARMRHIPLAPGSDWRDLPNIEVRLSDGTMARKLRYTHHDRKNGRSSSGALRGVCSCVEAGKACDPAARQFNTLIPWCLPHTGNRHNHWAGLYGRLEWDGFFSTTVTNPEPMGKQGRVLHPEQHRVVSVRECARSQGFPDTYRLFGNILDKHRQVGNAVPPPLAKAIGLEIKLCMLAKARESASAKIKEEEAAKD
Each line names hits and unclear results; the compound was inactive in the other large screens. An excerpt weighted towards active compounds, which were near 1.7% of everything screened.

COc1ccc2nc(C)cc(Nc3ccc(N4CCOCC4)cc3)c2c1	none
O=C1c2ccccc2C(=O)N1/N=C/c1ccc(O)c(O)c1O	LMPTP inh 68
Nc1ccc(OCCCc2c(N)nc(N)nc2N)cc1	LMPTP inh 87.2
O=c1c2cc(F)ccc2sn1-c1ccc(F)cc1	Scp-1 inhibitor 81
COc1ccc2[nH]c3nc(SCc4nnc(-c5ccc(C)cc5)o4)nnc3c2c1	DNMT1 block 56
Cc1cc(=O)oc2c1c(C)nn2-c1nn[nH]n1	Scp-1 inhibitor 68.1
CN(C(=O)COC(=O)CNC(=O)c1sc2ccccc2c1Cl)C1CCS(=O)(=O)C1 (configuration not stated)	none
CCC(C(=O)n1cccc1C#N)c1ccccc1C (configuration not stated)	none
O=C(OCc1cc(=O)n2cc(Br)ccc2n1)C1COc2ccccc2O1 (configuration not stated)	none
COc1ccc(OCC(=O)Nc2cccc(-c3nc4ccccc4o3)c2)cc1	none
CC(=O)Nc1ccc(-c2ccnc3c2CC(C(=O)Nc2cccc(N(C)C)c2)O3)cc1 (configuration not stated)	none (no result: Scp-1 inhibitor)
NS(=O)(=O)c1ccc(CCNC(=O)CSc2nc3ccsc3c(=O)n2Cc2ccccn2)cc1	none (no result: Scp-1 inhibitor)
N/C(=N\OC(=O)c1ccccc1F)c1cccc([N+](=O)[O-])c1	none
COc1cc(/C=N/NC(=O)c2cc(-c3ccco3)nc3ccccc23)cc(OC)c1O	none
CN1/C(=C/C=C/c2n(C)c3cc([N+](=O)[O-])c([N+](=O)[O-])cc3[n+]2C)C(C)(C)c2ccccc21	LMPTP inh 58.1 (no result: Scp-1 inhibitor)
CC(C)(C)NC(=S)N1CCC2CC1c1c(Cl)cccc12 (configuration not stated)	none (no result: Scp-1 inhibitor)
Cc1ccc(C)c(-n2sc3ccc(F)cc3c2=O)c1	Scp-1 inhibitor 70
COc1ccc(C(C)(O)c2nc(-c3ccc(OC)nc3)cs2)cc1 (configuration not stated)	none (no result: Scp-1 inhibitor)
Cc1ccc(S(=O)(=O)NCC(=O)OCC(=O)N2C(C)CCCC2C)cc1 (configuration not stated)	none
COc1ccc(-c2oc3c(c2C(=O)OCCCO)C(OCCCCCO)CCC3)cc1 (configuration not stated)	none (no result: STEP inh, Scp-1 inhibitor, DNMT1 block)
CCC(C)C(=O)OCC1(c2ccc(C)cc2OC(=O)C(C)C)CO1 (configuration not stated)	Scp-1 inhibitor 53
CCc1nn2c(=O)cc(COc3ccc(NC(=O)c4ccco4)cc3)nc2s1	none
O=C(O)c1ccccc1NS(=O)(=O)c1cccc(C(F)(F)F)c1	none
COCCNC(=O)C1(C)Cc2c(-c3cccc(NC(C)=O)c3)ccnc2O1 (configuration not stated)	none (no result: Scp-1 inhibitor)
Cc1ccnc(NC(c2cccnc2)c2ccc3cccnc3c2O)c1 (configuration not stated)	LMPTP inh 53.9
CCN=C(N/N=C/c1ccc([N+](=O)[O-])cc1)SC	Scp-1 inhibitor 104
CSc1cccc(NC(=S)NC(=O)CCc2ccccc2)c1	SUMO1-SIM PPI 38.3
O=C(/C=C/c1ccco1)NC(=S)Nc1ccc(C(=O)O)cc1	Scp-1 inhibitor 52.0, DNMT1 block 90.6
CC(C)(O)C1Cc2cc(/C=C/C(=O)O)c(O)cc2O1 (configuration not stated)	Scp-1 inhibitor 95.1
Cc1ccc(NC2CCCCC2NS(=O)(=O)c2ccc(Cl)cc2)cc1 (configuration not stated)	none
CCCCn1c(NC(=O)c2ccco2)c(S(=O)(=O)c2ccc(C)cc2)c2nc3ccccc3nc21	SUMO1-SIM PPI 41.6
CCOC(=O)c1ccc(NC(=O)C2CC(O)CN2S(=O)(=O)c2ccc(C)cc2)cc1 (configuration not stated)	SUMO1-SIM PPI 42.5
Cn1cnnc1SCC(=O)Nc1ccccc1	none
Cc1cc2c(cc1C)NC1(C(=O)Nc3ccccc31)C1=C(CC(C)(C)CC1=O)N2 (configuration not stated)	SUMO1-SIM PPI 51.0
CC[n+]1c(/C=C/c2c[nH]c3ccccc23)ccc2cc(C)ccc21	Scp-1 inhibitor 68.4 (no result: STEP inh, SUMO1-SIM PPI, LMPTP inh, DNMT1 block)
CCCn1c2ccccc2c2cnn(CC(=O)NCCCN3CCN(c4ccccc4)CC3)c(=O)c21	none
Cc1ccc2cc(NC(=O)C3(C)CCN(C)C3)ccc2n1 (configuration not stated)	none (no result: Scp-1 inhibitor)
Nc1ccc2nc3c(=O)n(CCc4ccccc4)c(=O)[nH]c3nc2c1	DNMT1 block 51
CN(C(=S)NC(=O)c1ccc(Cl)cc1)C1CCCCC1	Scp-1 inhibitor 69.9, LMPTP inh 72.4
Cc1c(CC(=O)O)c(=O)oc2c(C)c(OCc3ccc(F)cc3F)ccc12	none
COc1ccc(CN2C(=O)c3ccccc3C2c2nnnn2-c2ccc3c(c2)OCCO3)cc1 (configuration not stated)	none (no result: STEP inh, Scp-1 inhibitor, DNMT1 block)
O=[N+]([O-])c1ccccc1N/N=C/c1cccc(O)c1O	SUMO1-SIM PPI 44.6
Cc1ccc2nc(N3C(=O)C(O)=C(C(=O)c4cc5ccccc5o4)C3c3cccs3)sc2c1 (configuration not stated)	DNMT1 block 77.6
Cc1oc(-c2cc(F)ccc2F)nc1CN1CCC(C(=O)N2CCOCC2)CC1	SUMO1-SIM PPI 43.9
N=C1S/C(=C\c2ccc(-c3ccccc3C(=O)O)o2)C(=O)N1c1ccc2c(c1)OCO2	Scp-1 inhibitor 52.9
O=C(N/N=C/c1ccc(OC(=O)c2ccco2)cc1)c1ccncc1	none
C=CCn1c(C)c(/C=C/c2cc[n+](C)cc2)c2ccccc21	none
CC(=O)c1ccc(NC(=O)c2ccc(NC(=O)c3ccco3)cc2)cc1	STEP inh 85.8, LMPTP inh 72.2
Cc1nnc2c(NCC(C)c3ccccc3)nc3ccccc3n12 (configuration not stated)	SUMO1-SIM PPI 48
NC(=S)NN=C1Cc2cccc3cccc1c23	LMPTP inh 53
COc1cccc(-c2cc(=O)c3cc(NC(=O)c4ccccc4)ccc3[nH]2)c1	none
CCN(CC(=O)Nc1ccc(OC)cc1)C(=O)c1cccc(S(=O)(=O)N2CCN(c3ccccc3)CC2)c1	none (no result: Scp-1 inhibitor)
Cc1[nH]ccc2cc3nc4ccccc4c3cc12	LMPTP inh 86 (no result: Scp-1 inhibitor)
CSc1nc(N(C)CCO)c2sc3nc(-c4ccco4)c4c(c3c2n1)CCC4	Scp-1 inhibitor 79
Cc1cccc(C(=O)OCC(=O)c2ccc3c(c2)NC(=O)CO3)c1	none
O=c1c(-c2ccccc2)cocc1-c1ccccc1	none (no result: Scp-1 inhibitor)
COc1ccc(-n2sc3ccc(F)cc3c2=O)cc1	Scp-1 inhibitor 81
c1ccc(CCn2cccc2)nc1	none
